Our source for the Ki and Ratio values is ChEMBL document CHEMBL1135693, “Solid-phase synthesis of polyamine toxin analogues: potent and selective antagonists of Ca2+-permeable AMPA receptors” (J Med Chem, 2002).

The target of test [1] is T1, Glutamate receptor 1 (Homo sapiens, UniProt P42261). The test can be described thus: Inhibition of the (-40 mV) current elicited by 100 uM glutamate by simultaneous co-application in xenopus oocytes injected with GluR1 flop RNA. The test is classed as cell-based, Oocyte. A digest of the protocol: (§1)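 Two-electrode voltage clamp of stage V–VI Xenopus laevis oocytes (collagenase-isolated), injected with 5-30 ng GluR1 flop cRNA, recorded 3-14 days later in Ringer (pH 7.5; low-Ca2+ Ringer for high-current cells).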

In test [2] the target is T1, Glutamate receptor 1. The test can be described thus: Inhibition of the (-80 mV) current elicited by 100 uM glutamate by simultaneous co-application in xenopus oocytes injected with GluR1 flop RNA. The class given is cell-based, Oocyte. A digest of the protocol:
as §1

Test [3] in a line: Ratio of Ki value at -40 mV to that of -80 mV was determined. The test is classed as functional.
Test [4] can be described thus: Inhibition of the current elicited by 100 uM glutamate by simultaneous co-application of the antagonist in xenopus oocytes injected with a 1:1 mixture of GluR1 flop and GluR2 flop RNA. The test is classed as functional, cell-based, Xenopus laevis. Conditions: oocyte. A digest of the protocol:
(§2)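 Xenopus laevis oocytes (stage V–VI) injected with 5-30 ng cRNA, either 1:1 GluR1 flop + GluR2 flop or GluR5(Q) flop. After 3-14 days, two-electrode voltage clamp recordings were made in Ringer pH 7.5 (low-Ca2+ Ringer if currents were high). […] Values are means of two independent measurements in triplicate.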

Test [5] in a line: Inhibition of the current elicited by 100 uM glutamate by simultaneous co-application of the antagonist in xenopus oocytes injected with a 1:1 mixture of GluR1 flop and GluR2 flop RNA as well as GluR5(Q). The test is classed as functional, cell-based, Xenopus laevis. Conditions: oocyte. A digest of the protocol:
as §2

T1 sequence (P42261 whole entry): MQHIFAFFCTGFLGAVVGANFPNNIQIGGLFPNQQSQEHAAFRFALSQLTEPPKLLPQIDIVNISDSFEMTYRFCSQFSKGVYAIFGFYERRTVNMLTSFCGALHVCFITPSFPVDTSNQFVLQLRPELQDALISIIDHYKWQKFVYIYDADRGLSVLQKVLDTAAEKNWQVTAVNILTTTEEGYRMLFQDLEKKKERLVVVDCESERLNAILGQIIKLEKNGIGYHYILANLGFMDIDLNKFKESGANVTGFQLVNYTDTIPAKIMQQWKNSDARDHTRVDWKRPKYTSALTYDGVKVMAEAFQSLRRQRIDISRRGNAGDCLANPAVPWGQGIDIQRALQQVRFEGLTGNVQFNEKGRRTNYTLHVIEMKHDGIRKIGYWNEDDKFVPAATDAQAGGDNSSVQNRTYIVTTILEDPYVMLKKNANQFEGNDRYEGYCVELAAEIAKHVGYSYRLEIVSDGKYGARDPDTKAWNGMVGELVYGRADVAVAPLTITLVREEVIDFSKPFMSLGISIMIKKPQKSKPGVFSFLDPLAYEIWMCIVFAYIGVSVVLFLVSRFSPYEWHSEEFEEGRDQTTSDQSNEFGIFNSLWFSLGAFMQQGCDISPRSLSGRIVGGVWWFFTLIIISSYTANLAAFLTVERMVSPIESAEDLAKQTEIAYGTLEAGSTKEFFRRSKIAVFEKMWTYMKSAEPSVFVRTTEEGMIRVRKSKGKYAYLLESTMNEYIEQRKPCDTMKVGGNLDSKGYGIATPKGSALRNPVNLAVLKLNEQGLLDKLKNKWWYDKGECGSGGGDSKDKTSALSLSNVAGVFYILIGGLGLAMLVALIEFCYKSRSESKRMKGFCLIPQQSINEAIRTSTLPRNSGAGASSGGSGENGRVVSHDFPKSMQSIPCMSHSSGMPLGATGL

As usually defined, the Ki is a dissociation constant, usually derived from enzyme kinetics or from competition with a known ligand. For `CC(C)(C)C(=O)NC(Cc1ccc(O)cc1)C(=O)NCCCCCCCCNCCCN` (configuration not stated), the Ki amounted to 140 nM at Glutamate receptor 1 [1] and 90 nM at Glutamate receptor 1 [2]. For the same compound, the Ratio in test [3] stood at 1.6.

In the case of `NCCCNCCCCCCCCNC(=O)C(Cc1ccc(O)cc1)NC(=O)/C=C/c1ccccc1` (configuration not stated), the Ki on Glutamate receptor 1 [1] is 170 nM; at Glutamate receptor 1 [2] it was 110 nM. Also, the Ratio in test [3] is 1.5.

In the case of `NCCCNCCCCCCCCNC(=O)C(Cc1ccc(O)cc1)NC(=O)Cc1ccccc1` (configuration not stated), the Ki at Glutamate receptor 1 [1] amounted to 250 nM; on Glutamate receptor 1 [2], 110 nM. For the same compound, the Ratio in test [3] amounted to 2.3.

For `NCCCNCCCCCCCCNC(=O)C(Cc1ccc(O)cc1)NC(=O)CCc1ccccc1` (configuration not stated), the figures for the Ki at Glutamate receptor 1 [1] and on Glutamate receptor 1 [2] were 254 nM and 250 nM, respectively. Also, the Ratio in test [3] is 1.

As to `CCCC(=O)NC(Cc1ccc(O)cc1)C(=O)NCCCCNCCCCCCCN` (configuration not stated), the Ki on Glutamate receptor 1 [1] is 135 nM; at Glutamate receptor 1 [2] it was 38 nM; in test [4], > 10000 nM; in test [5], 60 nM. Moreover, the Ratio in test [3] came to 3.6.

For `CC(=O)NC(Cc1ccc(O)cc1)C(=O)NCCCCCCCCNCCCN` (configuration not stated), the Ki on Glutamate receptor 1 [1] stood at 300 nM; on Glutamate receptor 1 [2] it was 220 nM. Besides, the Ratio in test [3] was determined as 1.4.

For the compound `CCCC(=O)NC(Cc1ccc(O)cc1)C(=O)NCCCCCCCCNCCCN` (configuration not stated), the Ki at Glutamate receptor 1 [1] is 8000 nM; on Glutamate receptor 1 [2], 65 nM; in test [4], > 10000 nM; in test [5], 250 nM.

Regarding `NCCCNCCCCCCCCNC(=O)C(Cc1ccc(O)cc1)NC(=O)c1ccncc1` (configuration not stated), the figures for the Ki on Glutamate receptor 1 [1] and on Glutamate receptor 1 [2] were 330 nM and 64 nM, respectively. Besides, in test [3], the Ratio amounted to 5.1.

Turning to `CCCC(=O)NC(Cc1ccc(O)cc1)C(=O)NCCCNCCCCNCCCN` (configuration not stated), the Ki on Glutamate receptor 1 [1] is 170000 nM; on Glutamate receptor 1 [2] it was 22000 nM; in test [4], > 5000 nM; in test [5], 15 nM.

`CCCC(=O)NC(Cc1ccc(O)cc1)C(=O)NCCCCCCCCCNCCN` (configuration not stated): the Ki was 6200 nM at Glutamate receptor 1 [1], 410 nM at Glutamate receptor 1 [2], > 10000 nM in test [4] and 2100 nM in test [5].

Take `CCCC(=O)NC(Cc1ccc(O)cc1)C(=O)NCCCCCNCCCCCCN` (configuration not stated): the Ki on Glutamate receptor 1 [1] was 287 nM; on Glutamate receptor 1 [2], 3.3 nM; in test [4], 5200 nM; in test [5], 2200 nM. In test [3], the Ratio is 86.

For `NCCCNCCCCCCCCNC(=O)C(Cc1ccc(O)cc1)NC(=O)C1CCCCC1` (configuration not stated), the Ki was 240 nM at Glutamate receptor 1 [1] and 78 nM at Glutamate receptor 1 [2]. Also, the Ratio in test [3] was 3.1.

For the compound `CCC(=O)NC(Cc1ccc(O)cc1)C(=O)NCCCCCCCCNCCCN` (configuration not stated), the Ki on Glutamate receptor 1 [1] turned out to be 280 nM; at Glutamate receptor 1 [2], 100 nM. For the same compound, the Ratio in test [3] was found to be 2.8.

For `CCCC(=O)NC(Cc1ccc(O)cc1)C(=O)NCCCCCCCNCCCCN` (configuration not stated), the Ki on Glutamate receptor 1 [1] worked out at 3000 nM; on Glutamate receptor 1 [2], 168 nM; in test [4], 1600 nM; in test [5], 290 nM. The Ratio in test [3] came out at 18.

`CCCC(=O)NC(Cc1ccc(O)cc1)C(=O)NCCCCCCNCCCCCN` (configuration not stated): the Ki was > 10000 nM on Glutamate receptor 1 [1], 468 nM at Glutamate receptor 1 [2], 6400 nM in test [4] and 800 nM in test [5].

Take `NCCCNCCCCCCCCNC(=O)C(Cc1ccc(O)cc1)NC(=O)c1cccnc1` (configuration not stated): the values for the Ki on Glutamate receptor 1 [1] and on Glutamate receptor 1 [2] were 210 nM and 88 nM, respectively. The Ratio in test [3] stood at 2.4.

On to `NCCCNCCCCCCCCNC(=O)C(Cc1ccc(O)cc1)NC(=O)c1ccccc1` (configuration not stated), for which the Ki on Glutamate receptor 1 [1] is 250 nM; on Glutamate receptor 1 [2], 130 nM. For the same compound, the Ratio in test [3] came to 1.9.

In the case of `CCCCCC(=O)NC(Cc1ccc(O)cc1)C(=O)NCCCCCCCCNCCCN` (configuration not stated), the Ki worked out at 1000 nM on Glutamate receptor 1 [1] and 68 nM on Glutamate receptor 1 [2]. Moreover, in test [3], the Ratio was found to be 14.7.

Turning to `NCCCNCCCCCCCCNC(=O)C(Cc1ccc(O)cc1)NC(=O)c1ccccn1` (configuration not stated), the figures for the Ki on Glutamate receptor 1 [1] and at Glutamate receptor 1 [2] were 170 nM and 130 nM, respectively. The Ratio in test [3] was determined as 1.3.
